Tests used:
PC-3 = assay: cells; settings: Homo sapiens
PANC-1 = assay: cells; settings: Homo sapiens
CAKI-1 = assay: cells; settings: Homo sapiens
HepG2 = assay: cells; settings: Homo sapiens
HCT-116 = assay: cells; settings: Homo sapiens
[1] = target: Hepatocyte growth factor receptor (Homo sapiens, UniProt P08581); assay: Inhibition of c-MET kinase (unknown origin) using poly(Glu:Tyr)(4:1) as substrate by ELISA
[2] = Acute toxicity in ICR mouse assessed as animal survival at 800 mg/kg, po measured on day 14 (reference value: 100%); type: organism-based; settings: in vivo, time 14 day
[3] = Acute toxicity in ICR mouse assessed as animal survival at 2000 mg/kg, po measured on day 14 (reference value: 100%); type: organism-based; settings: in vivo, time 14 day
[4] = target: Voltage-gated inwardly rectifying potassium channel KCNH2 (Homo sapiens, UniProt Q12809); assay: Inhibition of human ERG
[5] = Acute toxicity in ICR mouse assessed as animal survival at 1500 mg/kg, po measured on day 14 (reference value: 100%); type: organism-based; settings: in vivo, time 14 day
[6] = Tmax in Sprague-Dawley rat at 20 mg/kg, po by LC-MS/MS analysis; type: ADME, organism-based; settings: in vivo
Procedure, shortened: (§1)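 Male SD rats were used. Compound concentrations in plasma were measured by LC/MS/MS. The oral arm was dosed at 20 mg/kg.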

[7] = Acute toxicity in ICR mouse assessed as animal survival at 600 mg/kg, po measured on day 14 (reference value: 100%); type: organism-based; settings: in vivo, time 14 day
[8] = Acute toxicity in ICR mouse assessed as abnormalities in liver at 600 to 1200 mg/kg, po administered as single dose and measured on day 14; type: organism-based; settings: in vivo, 336 h, dose 600-1200 mg/kg, time 14 day
[9] = Acute toxicity in ICR mouse assessed as animal survival at 1200 mg/kg, po measured on day 14 (reference value: 100%); type: organism-based; settings: in vivo, time 14 day
[10] = Acute toxicity in ICR mouse assessed as abnormalities in kidneys at 600 to 1200 mg/kg, po administered as single dose and measured on day 14; type: organism-based; settings: in vivo, 336 h, dose 600-1200 mg/kg, time 14 day
[11] = Acute toxicity in ICR mouse assessed as abnormalities in heart at 600 to 1200 mg/kg, po administered as single dose and measured on day 14; type: organism-based; settings: in vivo, 336 h, dose 600-1200 mg/kg, time 14 day
[12] = AUC(0 to t) in Sprague-Dawley rat at 4 mg/kg, iv by LC-MS/MS analysis; type: ADME, organism-based; set-up: dose 4 mg/kg; settings: in vivo
Procedure, shortened: as §1

[13] = Half life in Sprague-Dawley rat at 20 mg/kg, po by LC-MS/MS analysis; type: ADME, organism-based; settings: in vivo
Procedure, shortened: as §1

[14] = Apparent clearance during terminal phase in Sprague-Dawley rat at 20 mg/kg, po by LC-MS/MS analysis; type: ADME, organism-based; settings: in vivo, read-out: CLz/F (converted)
Procedure, shortened: as §1

[15] = Cmax in Sprague-Dawley rat at 20 mg/kg, po by LC-MS/MS analysis; type: ADME, organism-based; set-up: route oral, dose 20 mg/kg; settings: in vivo
Procedure, shortened: as §1

[16] = Apparent clearance during terminal phase in Sprague-Dawley rat at 4 mg/kg, iv by LC-MS/MS analysis; type: ADME, organism-based; settings: in vivo
Procedure, shortened: as §1

[17] = AUC(0 to t) in Sprague-Dawley rat at 20 mg/kg, po by LC-MS/MS analysis; type: ADME, organism-based; set-up: dose 20 mg/kg; settings: in vivo
[18] = Oral bioavailability in Sprague-Dawley rat at 20 mg/kg by LC-MS/MS analysis; type: ADME, organism-based; settings: in vivo
Procedure, shortened: as §1

[19] = Half life in Sprague-Dawley rat at 4 mg/kg, iv by LC-MS/MS analysis; type: ADME, organism-based; settings: in vivo
Procedure, shortened: as §1

[20] = Acute toxicity in ICR mouse assessed as animal survival at 1000 mg/kg, po measured on day 14 (reference value: 100%); type: organism-based; settings: in vivo, time 14 day
[21] = Cmax in Sprague-Dawley rat at 4 mg/kg, iv by LC-MS/MS analysis; type: ADME, organism-based; set-up: route intravenous, dose 4 mg/kg; settings: in vivo
Procedure, shortened: as §1

Hepatocyte growth factor receptor, sequence (P08581 whole entry): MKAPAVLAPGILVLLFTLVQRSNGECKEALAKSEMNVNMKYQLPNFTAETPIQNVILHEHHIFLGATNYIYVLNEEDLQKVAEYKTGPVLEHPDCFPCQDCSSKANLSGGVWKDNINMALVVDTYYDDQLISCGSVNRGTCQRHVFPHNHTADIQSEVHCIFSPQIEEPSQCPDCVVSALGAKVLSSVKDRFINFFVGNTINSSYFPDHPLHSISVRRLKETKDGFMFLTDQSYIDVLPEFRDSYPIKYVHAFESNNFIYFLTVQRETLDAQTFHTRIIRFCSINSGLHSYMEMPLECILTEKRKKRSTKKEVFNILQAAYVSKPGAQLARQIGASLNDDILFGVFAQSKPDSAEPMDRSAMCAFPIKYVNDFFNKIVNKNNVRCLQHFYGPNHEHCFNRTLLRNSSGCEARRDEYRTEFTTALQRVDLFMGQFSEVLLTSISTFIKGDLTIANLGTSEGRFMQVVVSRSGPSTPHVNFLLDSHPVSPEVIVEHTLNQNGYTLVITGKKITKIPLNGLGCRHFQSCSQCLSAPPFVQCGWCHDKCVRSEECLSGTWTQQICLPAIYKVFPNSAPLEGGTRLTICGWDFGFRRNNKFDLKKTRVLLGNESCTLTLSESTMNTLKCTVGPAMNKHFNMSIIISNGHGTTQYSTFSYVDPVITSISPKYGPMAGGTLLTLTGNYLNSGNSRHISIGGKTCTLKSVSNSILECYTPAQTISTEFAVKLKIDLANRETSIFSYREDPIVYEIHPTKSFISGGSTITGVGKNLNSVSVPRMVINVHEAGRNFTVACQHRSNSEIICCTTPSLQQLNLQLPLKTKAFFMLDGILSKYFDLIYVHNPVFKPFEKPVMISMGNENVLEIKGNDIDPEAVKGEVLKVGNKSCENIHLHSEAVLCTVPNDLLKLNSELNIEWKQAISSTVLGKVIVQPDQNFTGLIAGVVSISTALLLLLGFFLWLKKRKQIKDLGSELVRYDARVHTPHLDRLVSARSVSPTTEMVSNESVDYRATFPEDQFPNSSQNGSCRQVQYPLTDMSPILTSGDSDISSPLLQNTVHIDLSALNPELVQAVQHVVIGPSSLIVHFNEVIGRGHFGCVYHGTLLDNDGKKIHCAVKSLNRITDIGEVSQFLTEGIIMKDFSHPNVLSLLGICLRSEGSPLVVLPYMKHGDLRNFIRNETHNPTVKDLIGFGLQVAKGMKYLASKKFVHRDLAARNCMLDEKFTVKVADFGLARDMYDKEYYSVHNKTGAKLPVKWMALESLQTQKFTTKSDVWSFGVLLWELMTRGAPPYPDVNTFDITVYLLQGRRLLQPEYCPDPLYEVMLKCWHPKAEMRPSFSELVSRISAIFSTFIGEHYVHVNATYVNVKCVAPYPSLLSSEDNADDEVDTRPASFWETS
Voltage-gated inwardly rectifying potassium channel KCNH2, sequence (Q12809 whole entry): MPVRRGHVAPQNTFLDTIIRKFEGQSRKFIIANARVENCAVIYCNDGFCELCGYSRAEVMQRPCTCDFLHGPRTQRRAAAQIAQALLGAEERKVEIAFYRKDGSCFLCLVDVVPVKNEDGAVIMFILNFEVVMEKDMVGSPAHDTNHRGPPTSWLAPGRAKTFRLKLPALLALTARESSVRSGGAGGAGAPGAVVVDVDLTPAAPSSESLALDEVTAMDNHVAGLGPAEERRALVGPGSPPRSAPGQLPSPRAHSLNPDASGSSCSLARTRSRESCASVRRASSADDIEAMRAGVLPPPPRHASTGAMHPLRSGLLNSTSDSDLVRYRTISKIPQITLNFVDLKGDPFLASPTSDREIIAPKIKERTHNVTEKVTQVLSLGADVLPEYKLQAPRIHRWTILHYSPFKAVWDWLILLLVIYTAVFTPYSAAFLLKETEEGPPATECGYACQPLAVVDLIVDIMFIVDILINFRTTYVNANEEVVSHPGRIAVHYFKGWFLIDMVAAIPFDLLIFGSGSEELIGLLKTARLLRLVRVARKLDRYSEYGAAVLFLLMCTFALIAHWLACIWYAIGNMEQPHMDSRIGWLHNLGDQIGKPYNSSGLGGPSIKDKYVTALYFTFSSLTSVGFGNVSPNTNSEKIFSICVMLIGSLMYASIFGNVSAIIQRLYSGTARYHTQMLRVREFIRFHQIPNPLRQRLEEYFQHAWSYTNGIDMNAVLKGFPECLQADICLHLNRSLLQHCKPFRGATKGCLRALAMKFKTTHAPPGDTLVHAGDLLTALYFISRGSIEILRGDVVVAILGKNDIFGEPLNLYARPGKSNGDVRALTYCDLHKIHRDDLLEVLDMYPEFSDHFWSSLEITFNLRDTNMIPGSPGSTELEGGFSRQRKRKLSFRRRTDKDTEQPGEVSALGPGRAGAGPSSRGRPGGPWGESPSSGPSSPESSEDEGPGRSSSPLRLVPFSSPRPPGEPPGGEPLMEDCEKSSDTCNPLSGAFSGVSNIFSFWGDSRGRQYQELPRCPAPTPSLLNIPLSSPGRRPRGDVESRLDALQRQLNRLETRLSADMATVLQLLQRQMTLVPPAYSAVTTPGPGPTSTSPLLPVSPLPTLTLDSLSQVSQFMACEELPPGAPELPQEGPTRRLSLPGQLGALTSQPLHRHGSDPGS

| SMILES | IC50 (PC-3) [nM] | IC50 (PANC-1) [nM] | IC50 (CAKI-1) [nM] | IC50 (HepG2) [nM] | IC50 (HCT-116) [nM] | IC50 [1] [nM] | other results |
| --- | --- | --- | --- | --- | --- | --- | --- |
| O=C(Nc1ccc(F)cc1)C1(C(=O)Nc2ccc(Oc3cc(Nc4cccc(N5CCOCC5)c4)ncn3)c(F)c2)CC1 | 4710 | 5530 | 2690 | 5970 | 7990 |  |  |
| COC(=O)c1ccc(Nc2nccc(Oc3ccc(NC(=O)C4(C(=O)Nc5ccc(F)cc5)CC4)cc3)n2)c(OC)c1 |  |  |  |  |  | > 2000 |  |
| COC(=O)c1ccc(Nc2nccc(Oc3ccc(NC(=O)C4(C(=O)Nc5ccc(F)cc5)CC4)cc3)n2)nc1 |  |  |  |  |  | > 2000 |  |
| Cc1c(C(=O)Nc2ccc(Oc3ccnc(Nc4cccc(N5CCOCC5)c4)n3)cc2)c(=O)n(-c2ccccc2)n1C | 1340 | 1010 | 530 | 1340 | 1370 |  | survival at 336 h [2]: 100%; survival at 336 h [3]: 0%; IC50 [4]: > 40000 nM; survival at 336 h [5]: 70%; Tmax [6]: 6 h; survival at 336 h [7]: 100%; Activity [8]: Non-Toxic; survival at 336 h [9]: 100%; Activity [10]: Non-Toxic; Activity [11]: Non-Toxic; AUC(0-t) [12]: 8220 ng·h/mL; half-life [13]: 9.04 h; CL/F [14]: 11 mL/min/kg; Cmax [15]: 3050 ng/mL; CLz/F [16]: 6.83 mL/min/kg; AUC(0-t) [17]: 19000 ng·h/mL; bioavailability [18]: 59.3%; half-life [19]: 8.9 h; survival at 336 h [20]: 100%; Cmax [21]: 2470 ng/mL |
| O=C1CCCc2cc(Nc3nccc(Oc4ccc(NC(=O)C5(C(=O)Nc6ccc(F)cc6)CC5)cc4)n3)ccc2N1 | 2600 | 3280 | 1470 | 3240 | 3140 |  |  |
| COc1cc(C(=O)NCC2CC2)ccc1Nc1nccc(Oc2ccc(NC(=O)C3(C(=O)Nc4ccc(F)cc4)CC3)cc2)n1 |  |  |  |  |  | > 2000 |  |
| COc1cc2nccc(Oc3ccc(NC(=O)C4(C(=O)Nc5ccc(F)cc5)CC4)cc3)c2cc1OC [CABOZANTINIB] |  |  |  |  |  |  | IC50 [4]: > 30000 nM |

Continued, in another order:

| IC50 (PC-3) [nM] | IC50 (PANC-1) [nM] | IC50 (CAKI-1) [nM] | IC50 (HepG2) [nM] | IC50 (HCT-116) [nM] | IC50 [1] [nM] | SMILES | other results |
| --- | --- | --- | --- | --- | --- | --- | --- |
| 2250 | 3160 | 1630 | 1730 | 2020 |  | CN1CCN(c2cccc(Nc3nccc(Oc4ccc(NC(=O)C5(C(=O)Nc6ccc(F)cc6)CC5)cc4)n3)c2)CC1 |  |
| 2340 | 3400 | 2920 | 2210 | 3150 |  | O=C(Nc1ccc(F)cc1)C1(C(=O)Nc2ccc(Oc3ccnc(Nc4cccc(N5CCOCC5)c4)n3)c(F)c2)CC1 |  |
| 3300 | 4010 | 2590 | 4860 | 4790 |  | O=C(Nc1ccc(F)cc1)C1(C(=O)Nc2ccc(Oc3ccnc(Nc4cccc(N5CCOCC5)c4)c3)cc2)CC1 |  |
| 1930 | 2850 | 3310 | 7010 | 3560 |  | CNC(=O)c1cccc(Nc2nccc(Oc3ccc(NC(=O)C4(C(=O)Nc5ccc(F)cc5)CC4)cc3)n2)c1 |  |
|  |  |  |  |  | > 1000 | O=C(Nc1ccc(F)cc1)c1ccccc1Nc1ccc(Oc2ccnc(Nc3cccc(CN4CCOCC4)c3)n2)cc1 |  |
|  |  |  |  |  | > 1000 | O=C(Nc1ccc(F)cc1)c1ccccc1Nc1ccc(Oc2ccnc(Nc3cccc(N4CCOCC4)c3)n2)cc1 |  |
| 1800 | 2000 | 1880 | 2100 | 2340 |  | Cc1c(C(=O)Nc2ccc(Oc3ccnc(Nc4cccc(N5CCOCC5)c4)n3)c(F)c2)c(=O)n(-c2ccccc2)n1C |  |
| 2650 | 6670 | 3900 | 3570 | 4200 |  | O=C(Nc1ccc(F)cc1)C1(C(=O)Nc2ccc(Oc3ccnc(Nc4cccc(N5CCOCC5)c4)n3)cc2)CC1 |  |
|  |  |  |  |  | > 1000 | O=C(Nc1ccc(Oc2ccnc(Nc3cccc(N4CCOCC4)c3)n2)cc1)c1ccccc1Nc1ccc(F)cc1 |  |
|  |  |  |  |  | > 1000 | O=C(Nc1ccc(Oc2ccnc(Nc3cccc(CN4CCOCC4)c3)n2)cc1)c1ccccc1Nc1ccc(F)cc1 |  |

Source: ChEMBL document CHEMBL4840305, “Structure-guided design and development of novel N-phenylpyrimidin-2-amine derivatives as potential c-Met inhibitors” (Eur J Med Chem, 2021)
